From ChEMBL document CHEMBL5046217, “Discovery of New Imidazo[2,1-b]thiazole Derivatives as Potent Pan-RAF Inhibitors with Promising In Vitro and In Vivo Anti-melanoma Activity” (J Med Chem, 2021)

Key:
[1] = target: RAF proto-oncogene serine/threonine-protein kinase (Homo sapiens, UniProt P04049); assay: Inhibition of human wild type CRAF using myelin basic protein as substrate in presence of [gamma-33P]ATP incubated for 40 mins by scintillation counting method
[2] = target: Serine/threonine-protein kinase B-raf (Homo sapiens, UniProt P15056, V600E); assay: Inhibition of human BRAF V600E mutant using myelin basic protein as substrate in presence of [gamma-33P]ATP incubated for 40 mins by scintillation counting method
Serine/threonine-protein kinase B-raf (Homo sapiens, UniProt P15056, V600E), sequence (P15056 2-766 V600E limits assumed): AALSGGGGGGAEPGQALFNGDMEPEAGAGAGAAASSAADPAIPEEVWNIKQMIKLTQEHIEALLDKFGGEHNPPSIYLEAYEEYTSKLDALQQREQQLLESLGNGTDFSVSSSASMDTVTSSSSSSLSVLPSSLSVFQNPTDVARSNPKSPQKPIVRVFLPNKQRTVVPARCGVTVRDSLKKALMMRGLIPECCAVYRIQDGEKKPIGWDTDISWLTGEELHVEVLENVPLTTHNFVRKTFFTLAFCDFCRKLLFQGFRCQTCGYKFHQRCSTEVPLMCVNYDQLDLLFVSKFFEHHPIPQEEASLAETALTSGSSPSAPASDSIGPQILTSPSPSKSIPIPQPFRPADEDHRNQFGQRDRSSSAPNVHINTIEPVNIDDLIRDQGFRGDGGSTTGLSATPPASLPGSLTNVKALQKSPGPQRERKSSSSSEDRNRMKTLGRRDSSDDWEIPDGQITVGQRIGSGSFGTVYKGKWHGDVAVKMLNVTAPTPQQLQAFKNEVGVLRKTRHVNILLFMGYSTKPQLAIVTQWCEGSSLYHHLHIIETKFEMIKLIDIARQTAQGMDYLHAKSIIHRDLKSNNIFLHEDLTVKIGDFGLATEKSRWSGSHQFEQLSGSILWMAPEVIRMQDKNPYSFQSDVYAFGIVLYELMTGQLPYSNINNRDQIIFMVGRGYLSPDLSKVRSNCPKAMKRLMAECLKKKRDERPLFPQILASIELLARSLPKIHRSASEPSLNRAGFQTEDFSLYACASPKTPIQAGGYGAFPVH
Procedure, shortened: (§1)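 Radiometric kinase assay run at Reaction Biology. Kinase (5−10 mU) in 25 mM Tris pH 7.5, 0.02 mM EGTA, 10 mM magnesium acetate with 0.66 mg/mL myelin basic protein and [γ-33P]ATP at 1 μM ATP. Reaction started with Mg-ATP and run 40 min at room temperature, then stopped with 3% phosphoric acid. Spotted on P30 filtermat, washed, scintillation counted.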

[3] = target: Serine/threonine-protein kinase B-raf (Homo sapiens, UniProt P15056); assay: Inhibition of human wild type BRAF using myelin basic protein as substrate in presence of [gamma-33P]ATP incubated for 40 mins by scintillation counting method; procedure, shortened: as §1
Serine/threonine-protein kinase B-raf (Homo sapiens, UniProt P15056), sequence (P15056 whole entry): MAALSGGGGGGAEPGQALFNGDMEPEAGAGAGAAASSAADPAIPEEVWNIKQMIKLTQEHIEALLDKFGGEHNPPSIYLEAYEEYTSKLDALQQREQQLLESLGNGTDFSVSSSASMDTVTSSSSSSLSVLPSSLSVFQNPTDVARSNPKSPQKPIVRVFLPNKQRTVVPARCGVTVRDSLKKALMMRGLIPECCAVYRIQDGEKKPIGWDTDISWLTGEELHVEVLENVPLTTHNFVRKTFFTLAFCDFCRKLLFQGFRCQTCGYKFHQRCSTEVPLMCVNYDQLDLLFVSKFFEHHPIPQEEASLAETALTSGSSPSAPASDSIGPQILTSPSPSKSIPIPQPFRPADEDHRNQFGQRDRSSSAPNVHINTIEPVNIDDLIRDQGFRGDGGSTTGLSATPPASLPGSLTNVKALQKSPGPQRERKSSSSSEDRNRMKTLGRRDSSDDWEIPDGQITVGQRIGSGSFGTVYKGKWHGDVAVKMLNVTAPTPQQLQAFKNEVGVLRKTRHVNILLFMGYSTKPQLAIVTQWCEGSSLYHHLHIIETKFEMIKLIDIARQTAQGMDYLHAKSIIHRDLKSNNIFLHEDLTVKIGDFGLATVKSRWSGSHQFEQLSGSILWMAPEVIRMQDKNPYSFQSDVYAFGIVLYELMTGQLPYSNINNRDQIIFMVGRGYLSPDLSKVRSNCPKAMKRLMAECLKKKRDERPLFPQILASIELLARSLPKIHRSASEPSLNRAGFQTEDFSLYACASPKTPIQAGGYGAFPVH

[4] = target: Mitogen-activated protein kinase 11 (Homo sapiens, UniProt Q15759); assay: Inhibition of MAPK11 (unknown origin) incubated for 1 hr by qPCR analysis
Mitogen-activated protein kinase 11, sequence (Q15759 whole entry): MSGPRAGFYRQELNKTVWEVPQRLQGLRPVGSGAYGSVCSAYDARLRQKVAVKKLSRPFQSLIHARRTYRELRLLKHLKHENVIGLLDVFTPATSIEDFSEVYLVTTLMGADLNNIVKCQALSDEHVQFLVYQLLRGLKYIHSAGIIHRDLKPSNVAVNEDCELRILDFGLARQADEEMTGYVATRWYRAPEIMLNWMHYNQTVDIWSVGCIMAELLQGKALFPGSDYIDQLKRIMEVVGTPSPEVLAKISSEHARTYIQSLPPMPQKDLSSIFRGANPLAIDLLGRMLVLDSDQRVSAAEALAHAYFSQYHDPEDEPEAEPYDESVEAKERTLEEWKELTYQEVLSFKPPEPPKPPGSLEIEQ
Procedure, shortened: (§2)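 Competition binding assay. Kinases were either T7-phage-tagged (grown in an E. coli BL21-derived host) or expressed in HEK-293 cells and DNA-tagged. […] Bound kinase was eluted with non-biotinylated ligand and quantified by qPCR.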

[5] = target: Homeodomain-interacting protein kinase 1 (Homo sapiens, UniProt Q86Z02); assay: Inhibition of HIPK1 (unknown origin) incubated for 1 hr by qPCR analysis; procedure, shortened: as §2
[6] = target: Mitogen-activated protein kinase 14 (Homo sapiens, UniProt Q16539); assay: Inhibition of MAPK14 (unknown origin) incubated for 1 hr by qPCR analysis; procedure, shortened: as §2
Mitogen-activated protein kinase 14, sequence (Q16539 whole entry): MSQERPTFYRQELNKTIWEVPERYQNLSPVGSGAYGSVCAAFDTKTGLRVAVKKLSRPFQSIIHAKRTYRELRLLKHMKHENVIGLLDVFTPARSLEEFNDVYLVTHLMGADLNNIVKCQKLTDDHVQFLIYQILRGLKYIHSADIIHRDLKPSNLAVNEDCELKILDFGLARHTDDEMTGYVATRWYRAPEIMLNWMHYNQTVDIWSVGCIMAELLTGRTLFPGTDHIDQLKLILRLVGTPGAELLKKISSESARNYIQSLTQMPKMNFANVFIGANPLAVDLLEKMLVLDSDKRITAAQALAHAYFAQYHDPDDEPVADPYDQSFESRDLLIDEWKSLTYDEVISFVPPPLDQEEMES

[7] = target: T1, Receptor-type tyrosine-protein kinase FLT3 (Homo sapiens, UniProt P36888); assay: Inhibition of FLT3 (unknown origin) incubated for 1 hr by qPCR analysis; procedure, shortened: as §2
T1 sequence (P36888 whole entry): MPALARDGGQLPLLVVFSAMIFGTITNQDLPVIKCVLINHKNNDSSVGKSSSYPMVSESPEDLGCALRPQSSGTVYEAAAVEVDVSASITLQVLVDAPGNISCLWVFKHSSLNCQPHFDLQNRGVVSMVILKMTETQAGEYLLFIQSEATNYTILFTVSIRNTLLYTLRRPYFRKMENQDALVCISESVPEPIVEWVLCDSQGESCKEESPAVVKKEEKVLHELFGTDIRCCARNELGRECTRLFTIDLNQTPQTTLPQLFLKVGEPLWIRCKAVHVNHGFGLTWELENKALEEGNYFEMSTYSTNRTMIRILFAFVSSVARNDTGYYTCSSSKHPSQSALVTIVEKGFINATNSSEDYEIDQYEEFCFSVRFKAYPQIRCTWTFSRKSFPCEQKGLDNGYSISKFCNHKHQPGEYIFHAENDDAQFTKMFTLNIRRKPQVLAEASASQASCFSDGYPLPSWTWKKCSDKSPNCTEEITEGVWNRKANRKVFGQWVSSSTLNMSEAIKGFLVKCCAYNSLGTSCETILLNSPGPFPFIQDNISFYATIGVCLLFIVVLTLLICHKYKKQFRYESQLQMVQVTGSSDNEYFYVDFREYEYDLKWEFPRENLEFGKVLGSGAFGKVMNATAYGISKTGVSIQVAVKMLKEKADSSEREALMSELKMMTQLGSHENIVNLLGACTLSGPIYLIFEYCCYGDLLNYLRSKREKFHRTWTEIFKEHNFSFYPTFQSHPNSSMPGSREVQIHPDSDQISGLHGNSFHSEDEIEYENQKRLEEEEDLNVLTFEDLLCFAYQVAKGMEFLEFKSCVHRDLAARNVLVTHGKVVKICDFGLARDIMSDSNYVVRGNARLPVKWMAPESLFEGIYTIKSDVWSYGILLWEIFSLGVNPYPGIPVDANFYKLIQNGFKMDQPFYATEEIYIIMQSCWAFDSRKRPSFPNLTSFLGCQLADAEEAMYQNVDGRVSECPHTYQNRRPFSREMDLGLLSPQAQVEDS

[8] = target: Mitogen-activated protein kinase 8 (Homo sapiens, UniProt P45983); assay: Inhibition of MAPK8 (unknown origin) incubated for 1 hr by qPCR analysis; procedure, shortened: as §2
Mitogen-activated protein kinase 8, sequence (P45983 whole entry): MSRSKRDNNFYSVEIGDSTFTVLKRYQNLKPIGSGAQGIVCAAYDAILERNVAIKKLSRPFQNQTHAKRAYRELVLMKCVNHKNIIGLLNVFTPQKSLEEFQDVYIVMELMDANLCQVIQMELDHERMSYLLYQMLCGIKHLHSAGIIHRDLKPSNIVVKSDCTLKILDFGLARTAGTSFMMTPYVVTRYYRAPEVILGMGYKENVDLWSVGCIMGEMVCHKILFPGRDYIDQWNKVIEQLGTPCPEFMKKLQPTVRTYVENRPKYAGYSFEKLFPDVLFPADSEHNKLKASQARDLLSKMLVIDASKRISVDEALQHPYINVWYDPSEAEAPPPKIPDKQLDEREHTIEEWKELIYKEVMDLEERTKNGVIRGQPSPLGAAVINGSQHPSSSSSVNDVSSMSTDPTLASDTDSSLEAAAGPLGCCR

[9] = target: Serine/threonine-protein kinase/endoribonuclease IRE1 (Homo sapiens, UniProt O75460); assay: Inhibition of ERN1 (unknown origin) incubated for 1 hr by qPCR analysis; procedure, shortened: as §2
[10] = target: Fibroblast growth factor receptor 1 (Homo sapiens, UniProt P11362); assay: Inhibition of FGFR1 (unknown origin) incubated for 1 hr by qPCR analysis
Fibroblast growth factor receptor 1, sequence (P11362 whole entry): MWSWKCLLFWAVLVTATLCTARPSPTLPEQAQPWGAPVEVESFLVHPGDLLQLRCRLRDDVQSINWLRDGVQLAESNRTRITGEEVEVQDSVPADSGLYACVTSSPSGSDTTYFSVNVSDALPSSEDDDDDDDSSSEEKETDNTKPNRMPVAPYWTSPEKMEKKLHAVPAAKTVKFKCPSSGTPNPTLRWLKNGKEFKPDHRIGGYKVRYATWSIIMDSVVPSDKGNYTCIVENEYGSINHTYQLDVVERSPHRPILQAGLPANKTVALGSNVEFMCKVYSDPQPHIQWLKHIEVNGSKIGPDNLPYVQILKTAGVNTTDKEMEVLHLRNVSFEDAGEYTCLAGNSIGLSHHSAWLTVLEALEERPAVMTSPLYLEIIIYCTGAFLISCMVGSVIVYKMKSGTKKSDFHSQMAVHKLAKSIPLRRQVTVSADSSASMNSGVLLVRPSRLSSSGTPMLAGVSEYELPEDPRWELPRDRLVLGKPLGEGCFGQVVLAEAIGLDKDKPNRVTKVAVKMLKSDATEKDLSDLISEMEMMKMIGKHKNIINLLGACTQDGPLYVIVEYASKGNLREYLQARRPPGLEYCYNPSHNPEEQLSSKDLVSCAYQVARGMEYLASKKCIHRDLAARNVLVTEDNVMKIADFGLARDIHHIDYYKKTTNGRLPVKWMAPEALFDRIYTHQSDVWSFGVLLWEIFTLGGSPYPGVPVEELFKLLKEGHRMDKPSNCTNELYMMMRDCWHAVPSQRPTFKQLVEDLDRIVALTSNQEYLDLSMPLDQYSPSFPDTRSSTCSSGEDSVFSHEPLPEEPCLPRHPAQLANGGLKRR

[11] = target: Mitogen-activated protein kinase kinase kinase 20 (Homo sapiens, UniProt Q9NYL2); assay: Inhibition of ZAK (unknown origin) incubated for 1 hr by qPCR analysis; procedure, shortened: as §2
Mitogen-activated protein kinase kinase kinase 20, sequence (Q9NYL2 whole entry): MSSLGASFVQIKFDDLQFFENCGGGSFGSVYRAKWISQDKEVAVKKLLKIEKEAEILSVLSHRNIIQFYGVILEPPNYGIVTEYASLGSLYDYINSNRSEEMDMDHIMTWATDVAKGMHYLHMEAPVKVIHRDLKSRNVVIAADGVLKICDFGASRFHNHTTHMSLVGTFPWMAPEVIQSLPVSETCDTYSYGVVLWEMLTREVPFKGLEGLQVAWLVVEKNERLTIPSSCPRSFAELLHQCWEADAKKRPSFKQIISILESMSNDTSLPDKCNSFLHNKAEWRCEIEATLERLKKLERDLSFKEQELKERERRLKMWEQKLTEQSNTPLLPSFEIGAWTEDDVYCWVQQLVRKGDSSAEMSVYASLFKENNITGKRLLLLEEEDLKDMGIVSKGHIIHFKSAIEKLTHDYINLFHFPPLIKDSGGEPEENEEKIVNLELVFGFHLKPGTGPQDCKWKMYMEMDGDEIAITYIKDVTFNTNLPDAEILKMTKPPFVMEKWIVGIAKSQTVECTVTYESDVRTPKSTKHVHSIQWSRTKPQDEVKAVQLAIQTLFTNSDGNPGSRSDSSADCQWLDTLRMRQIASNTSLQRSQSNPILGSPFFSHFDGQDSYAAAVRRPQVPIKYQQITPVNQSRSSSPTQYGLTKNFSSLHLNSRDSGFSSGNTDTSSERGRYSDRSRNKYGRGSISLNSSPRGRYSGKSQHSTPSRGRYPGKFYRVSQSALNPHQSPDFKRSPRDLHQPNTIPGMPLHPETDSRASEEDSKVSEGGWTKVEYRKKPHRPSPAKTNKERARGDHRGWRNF

[12] = test system: Panel melanoma (Carcinoma cell lines); assay: cells; settings: Homo sapiens, 48 h, read-out: INH

RAF proto-oncogene serine/threonine-protein kinase, sequence (P04049 whole entry): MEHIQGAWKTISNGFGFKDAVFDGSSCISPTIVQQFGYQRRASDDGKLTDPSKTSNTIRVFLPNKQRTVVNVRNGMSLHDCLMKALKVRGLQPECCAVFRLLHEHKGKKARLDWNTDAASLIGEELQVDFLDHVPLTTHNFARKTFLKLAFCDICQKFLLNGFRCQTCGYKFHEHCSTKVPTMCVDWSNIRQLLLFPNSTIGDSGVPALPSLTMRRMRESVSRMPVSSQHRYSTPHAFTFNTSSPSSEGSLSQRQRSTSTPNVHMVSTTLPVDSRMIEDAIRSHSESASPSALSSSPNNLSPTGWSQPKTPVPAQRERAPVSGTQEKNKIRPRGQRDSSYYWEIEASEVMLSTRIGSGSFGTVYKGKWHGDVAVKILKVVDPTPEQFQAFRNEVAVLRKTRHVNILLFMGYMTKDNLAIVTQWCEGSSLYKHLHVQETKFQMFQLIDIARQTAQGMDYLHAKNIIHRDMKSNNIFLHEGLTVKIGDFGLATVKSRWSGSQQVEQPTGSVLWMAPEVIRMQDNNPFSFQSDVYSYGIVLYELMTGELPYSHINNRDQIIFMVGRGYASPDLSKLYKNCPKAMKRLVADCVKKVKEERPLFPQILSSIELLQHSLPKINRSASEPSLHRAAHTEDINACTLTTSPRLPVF

SMILES | IC50 [1] [nM] | IC50 [2] [nM] | IC50 [3] [nM] | other results
O=S(=O)(NCCNc1nccc(-c2c(-c3ccccc3)nc3sccn23)n1)c1ccc(F)cc1 | 112 | 69.1 | 375 | 
Cc1ccc(S(=O)(=O)NCCNc2nccc(-c3c(-c4ccc(O)cc4)nc4sccn34)n2)cc1 | 16500 | 21300 | 11300 | 
COc1cccc(-c2nc3sccn3c2-c2ccnc(NCCNS(=O)(=O)c3ccc(F)cc3)n2)c1 | 100 | 115 | 522 | 
COc1cccc(-c2nc3sccn3c2-c2ccnc(NCCNS(=O)(=O)c3ccc(C(F)(F)F)cc3)n2)c1 | 142 |  |  | IC50 [4]: 120 nM; IC50 [5]: 4580 nM; IC50 [6]: 98 nM; IC50 [7]: 2170 nM; IC50 [8]: 420 nM; IC50 [9]: > 20000 nM; IC50 [10]: 15600 nM; IC50 [11]: 8110 nM
COc1ccc(S(=O)(=O)NCCNc2nccc(-c3c(-c4cccc(OC)c4)nc4sccn34)n2)cc1 | 151 | 160 | 745 | 
O=S(=O)(NCCCNc1nccc(-c2c(-c3ccccc3)nc3sccn23)n1)c1ccc(F)cc1 | 87.8 | 57.7 | 276 | inhibition at 10 µM [12]: 59.7%
Cc1ccc(S(=O)(=O)NCCNc2nccc(-c3c(-c4cccc(O)c4)nc4sccn34)n2)cc1 | 62 | 55 | 64 | 
COc1cccc(-c2nc3sccn3c2-c2ccnc(NCCNS(=O)(=O)c3ccccc3)n2)c1 | 220 | 120 | 941 | 
COc1ccc(S(=O)(=O)NCCCNc2nccc(-c3c(-c4cccc(OC)c4)nc4sccn34)n2)cc1 | 164 | 156 | 589 | 
COc1cccc(-c2nc3sccn3c2-c2ccnc(NCCN3CC(C)(C)NS3(=O)=O)n2)c1 | 5.63 | 8.65 | 13.7 | 
COc1cccc(-c2nc3sccn3c2-c2ccnc(NCCCNS(=O)(=O)c3cccc(F)c3)n2)c1 | 111 | 102 | 526 | IC50 [4]: 95 nM; IC50 [5]: 3840 nM; IC50 [6]: 88 nM; IC50 [7]: 2980 nM; IC50 [8]: 360 nM; IC50 [9]: 15600 nM; IC50 [10]: 11800 nM; IC50 [11]: 11300 nM
CC1(C)CN(CCNc2nccc(-c3c(-c4cccc(O)c4)nc4sccn34)n2)S(=O)(=O)N1 | 4.26 | 6.35 | 10.3 | inhibition at 10 µM [12]: 79.7%
COc1ccc(S(=O)(=O)NCCCNc2nccc(-c3c(-c4ccccc4)nc4sccn34)n2)cc1 | 98.3 | 66.1 | 299 | 
COc1cccc(-c2nc3sccn3c2-c2ccnc(NCCCNS(=O)(=O)c3ccc(C)cc3)n2)c1 | 209 | 168 | 894 | 
O=S(=O)(NCCCNc1nccc(-c2c(-c3cccc(O)c3)nc3sccn23)n1)c1ccccc1 | 23 | 20 | 29 | 
COc1cccc(-c2nc3sccn3c2-c2ccnc(NCCNS(=O)(=O)c3ccc(C)cc3)n2)c1 | 163 | 177 | 987 | 

Further lines, with some results ahead:

IC50 [1] [nM] | IC50 [2] [nM] | IC50 [3] [nM] | SMILES | other results
75 | 65 | 97 | O=S(=O)(NCCNc1nccc(-c2c(-c3ccccc3)nc3sccn23)n1)c1ccc(O)cc1 | 
129 | 109 | 721 | COc1cccc(-c2nc3sccn3c2-c2ccnc(NCCCNS(=O)(=O)c3ccccc3)n2)c1 | 
106 | 112 | 561 | COc1cccc(-c2nc3sccn3c2-c2ccnc(NCCNS(=O)(=O)c3cccc(F)c3)n2)c1 | 
201 | 85.3 | 521 | Cc1ccc(S(=O)(=O)NCCCNc2nccc(-c3c(-c4ccccc4)nc4sccn34)n2)cc1 | 
13 | 9 | 18 | Cc1ccc(S(=O)(=O)NCCCNc2nccc(-c3c(-c4cccc(O)c4)nc4sccn34)n2)cc1 | 
172 | 165 | 842 | COc1cccc(-c2nc3sccn3c2-c2ccnc(NCCCNS(=O)(=O)c3ccc4ccccc4c3)n2)c1 | 
251 | 89.3 | 623 | Cc1ccc(S(=O)(=O)NCCNc2nccc(-c3c(-c4ccccc4)nc4sccn34)n2)cc1 | 
32200 | 13200 | 9210 | COc1ccc(-c2nc3sccn3c2-c2ccnc(NCCNS(=O)(=O)c3ccc(F)cc3)n2)cc1 | 
28900 | > 35000 | 20800 | COc1ccc(-c2nc3sccn3c2-c2ccnc(NCCNS(=O)(=O)c3cccc4ccccc34)n2)cc1 | 
3.91 | 7.25 | 15.5 | O=S1(=O)N(CCNc2nccc(-c3c(-c4cccc(O)c4)nc4sccn34)n2)CCN1Cc1ccccc1 | 
2.33 | 2.62 | 8.26 | COc1cccc(-c2nc3sccn3c2-c2ccnc(NCCN3CCCN(C)S3(=O)=O)n2)c1 | 
21 | 19 | 35 | O=S(=O)(NCCNc1nccc(-c2c(-c3cccc(O)c3)nc3sccn23)n1)c1ccccc1 | 
11.2 | 12.6 | 23.3 | COc1cccc(-c2nc3sccn3c2-c2ccnc(NCCN3CCCN(C(=O)OC(C)(C)C)S3(=O)=O)n2)c1 | 
9.98 | 9.57 | 11.2 | CC(C)(C)OC(=O)N1CCCN(CCNc2nccc(-c3c(-c4cccc(O)c4)nc4sccn34)n2)S1(=O)=O | 
24300 | 26300 | 9890 | COc1ccc(-c2nc3sccn3c2-c2ccnc(NCCNS(=O)(=O)c3ccc(OC)cc3)n2)cc1 | 
4.32 | 8.36 | 17.3 | COc1cccc(-c2nc3sccn3c2-c2ccnc(NCCN3CCN(Cc4ccccc4)S3(=O)=O)n2)c1 | 
6.32 | 4.56 | 7.25 | O=S1(=O)NCCN1CCNc1nccc(-c2c(-c3cccc(O)c3)nc3sccn23)n1 | 
95.2 | 90.3 | 430 | COc1cccc(-c2nc3sccn3c2-c2ccnc(NCCCNS(=O)(=O)c3ccc(F)cc3)n2)c1 | inhibition at 10 µM [12]: 101%
7.22 | 9.96 | 18.1 | COc1cccc(-c2nc3sccn3c2-c2ccnc(NCCN3CCCNS3(=O)=O)n2)c1 | 
7.21 | 5.21 | 9.56 | O=S1(=O)NCCCN1CCNc1nccc(-c2c(-c3cccc(O)c3)nc3sccn23)n1 | 
19400 | 25100 | 9710 | O=S(=O)(NCCNc1nccc(-c2c(-c3ccc(O)cc3)nc3sccn23)n1)c1ccc(O)cc1 | 
2.52 | 1.51 | 6.12 | COc1cccc(-c2nc3sccn3c2-c2ccnc(NCCN3CCN(C)S3(=O)=O)n2)c1 | 
5.61 | 10.5 | 20.3 | COc1cccc(-c2nc3sccn3c2-c2ccnc(NCCN3CCNS3(=O)=O)n2)c1 | 
